Experimental data reported in ChEMBL document CHEMBL4431315, “Jatrophane Diterpenoids as Modulators of P-Glycoprotein-Dependent Multidrug Resistance (MDR): Advances of Structure-Activity Relationships and Discovery of Promising MDR Reversal Agents” (J Med Chem, 2016).
The source made the active and inactive calls. The rule behind the calls is not given here.

Experiments:
[1] = test system: NCI/ADR-RES; experiment: Intrinsic cytotoxicity against human MCF7/ADR cells assessed as inhibition of cell proliferation after 48 hrs by MTT assay; type: cell-based
Method in brief: (§1)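 Seeded at 5 × 10^3 cells/well with graded compound levels, DMSO as negative control, 48 h. MTT added for 4 h, formazan dissolved in DMSO, OD read at 570 nm (reference 630 nm). IC50 by nonlinear regression; triplicate samples.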

[2] = test system: HepG2; experiment: Cytotoxicity against adriamycin-resistant human HepG2 cells assessed as inhibition of cell proliferation after 48 hrs by MTT assay; type: functional, cell-based; settings: HepG2, 48 h; method in brief: as §1
[3] = Cytotoxicity against HLF cells assessed as inhibition of cell proliferation after 48 hrs by MTT assay; type: cell-based; settings: Homo sapiens; method in brief: as §1
[4] = target: T1, ATP-dependent translocase ABCB1 (Homo sapiens, UniProt P08183); experiment: Inhibition of P-gp mediated efflux in adriamycin-resistant human HepG2 cells assessed as intracellular rhodamine-123 accumulation at 10 uM incubated in dark condition for 90 mins by flow cytometry relative to control; type: cell-based
Method in brief: (§2)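 HepG2/ADR cells seeded at 5 × 10^5/well and given compound plus 10 μM Rho123 in the dark at 37 °C for 90 min. Cells washed twice in ice-cold PBS, resuspended in PBS, read by flow cytometry in FL1 (Em 525 nm). Fold of control = (treated fluorescence − background)/(Rho123-only fluorescence − background).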

[5] = Metabolic stability in Sprague-Dawley rat liver microsomes assessed as rate constant at 100 uM by HPLC-UV analysis; type: ADME, Microsome
Method in brief: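 Rat liver microsomes at 1 mg protein/mL final, compound at 100 μM final (from a 10 mM CH3CN stock), in 100 mM PBS with 3.0 mM MgCl2 and 1.0 mM NADPH, pH 7.4, 37 °C. Sampled at 0 to 180 min and stopped with ice-cold CH3CN. Control run without NADPH. Centrifuged supernatants analysed by HPLC-UV; three independent experiments in triplicate.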

[6] = target: T1, ATP-dependent translocase ABCB1; experiment: Inhibition of P-gp mediated efflux in adriamycin-resistant human HepG2 cells assessed as intracellular rhodamine-123 accumulation at 0.125 uM incubated in dark condition for 90 mins by flow cytometry relative to control; type: cell-based; method in brief: as §2
[7] = target: T1, ATP-dependent translocase ABCB1; experiment: Inhibition of P-gp mediated efflux in adriamycin-resistant human HepG2 cells assessed as intracellular rhodamine-123 accumulation at 2 uM incubated in dark condition for 90 mins by flow cytometry relative to control; type: cell-based; method in brief: as §2
[8] = target: T1, ATP-dependent translocase ABCB1; experiment: Inhibition of P-gp mediated efflux in adriamycin-resistant human HepG2 cells assessed as intracellular rhodamine-123 accumulation at 1 uM incubated in dark condition for 90 mins by flow cytometry; type: cell-based; method in brief: as §2
[9] = Half life in Sprague-Dawley rat liver microsomes at 100 uM by HPLC-UV analysis; type: ADME, Microsome
[10] = test system: HepG2; experiment: Multidrug resistance reversal activity in adriamycin-resistant human HepG2 cells xenografted in nude BALB/c mouse assessed as tumor growth inhibition at 10 mg/kg, ip administered 2 hrs prior to ADR dosing at 5 mg/kg, ip on day 0/3/6 measured every day during compound dosing; type: functional
Method in brief: (§3)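 Female BALB/c nude mice, 5 weeks old, implanted s.c. in the right flank with 1 × 10^7 HepG2/ADR cells. At about 60 mm3, randomized into groups of seven and dosed ip on days 0, 3, 6: compound 10 mg/kg given 2 h before ADR 5 mg/kg. Controls got saline with 0.5% DMSO and 5% Kolliphor HS 15. Tumor size and body weight measured daily; survival tracked. IR from mean tumor weights; Student's t test, P < 0.05.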

[11] = test system: HepG2; experiment: Multidrug resistance reversal activity in adriamycin-resistant human HepG2 cells xenografted in nude BALB/c mouse assessed as increase in mouse survival at 10 mg/kg, ip administered 2 hrs prior to ADR dosing at 5 mg/kg, ip on day 0/3/6 measured every day during compound dosing; type: functional, organism-based; method in brief: as §3

T1 sequence (P08183 whole entry): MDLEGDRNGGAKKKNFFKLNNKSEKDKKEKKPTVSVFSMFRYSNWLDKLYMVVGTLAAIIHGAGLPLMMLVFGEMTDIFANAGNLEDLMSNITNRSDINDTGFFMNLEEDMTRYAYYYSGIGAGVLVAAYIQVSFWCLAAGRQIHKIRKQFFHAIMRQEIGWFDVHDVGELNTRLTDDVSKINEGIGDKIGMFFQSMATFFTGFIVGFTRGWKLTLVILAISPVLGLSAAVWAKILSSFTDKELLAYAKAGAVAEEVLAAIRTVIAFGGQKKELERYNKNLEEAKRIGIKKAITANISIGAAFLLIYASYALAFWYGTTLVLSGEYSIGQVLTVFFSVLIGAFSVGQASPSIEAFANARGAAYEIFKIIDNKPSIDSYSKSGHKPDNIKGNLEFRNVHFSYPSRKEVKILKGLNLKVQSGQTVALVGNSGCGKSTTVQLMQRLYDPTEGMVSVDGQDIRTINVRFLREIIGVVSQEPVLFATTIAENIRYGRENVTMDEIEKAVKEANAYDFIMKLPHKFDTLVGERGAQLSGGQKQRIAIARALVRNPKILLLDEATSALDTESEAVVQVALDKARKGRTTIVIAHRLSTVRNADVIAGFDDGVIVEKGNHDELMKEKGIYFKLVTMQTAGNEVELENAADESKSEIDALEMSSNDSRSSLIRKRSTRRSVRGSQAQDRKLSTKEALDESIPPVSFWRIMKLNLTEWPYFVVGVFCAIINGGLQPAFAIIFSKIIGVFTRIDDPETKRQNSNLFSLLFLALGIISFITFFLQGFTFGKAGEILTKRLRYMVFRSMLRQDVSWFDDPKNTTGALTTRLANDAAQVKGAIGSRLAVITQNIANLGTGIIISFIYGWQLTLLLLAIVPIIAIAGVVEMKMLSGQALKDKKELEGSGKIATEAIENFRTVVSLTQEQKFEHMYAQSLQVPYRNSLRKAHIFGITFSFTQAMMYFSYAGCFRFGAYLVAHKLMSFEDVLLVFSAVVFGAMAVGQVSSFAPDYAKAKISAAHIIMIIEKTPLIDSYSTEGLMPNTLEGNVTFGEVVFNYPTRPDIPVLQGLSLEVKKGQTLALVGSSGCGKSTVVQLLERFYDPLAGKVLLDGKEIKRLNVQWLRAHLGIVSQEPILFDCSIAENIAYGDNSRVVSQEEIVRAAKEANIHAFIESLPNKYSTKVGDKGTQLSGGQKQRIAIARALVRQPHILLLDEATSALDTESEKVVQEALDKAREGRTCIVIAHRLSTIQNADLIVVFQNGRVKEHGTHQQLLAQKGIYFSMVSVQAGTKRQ

Compound | IC50 [1] [µM] | IC50 [2] [µM] | IC50 [3] [µM] | INH [4] | k el at 100 µM [5] [s⁻¹] | FC [6] | FC [7] | INH [8] | half-life at 100 µM [9] [h] | TGI [10] [%] | Activity [11]
CC(=O)O[C@@H]1C[C@@H](OC(=O)c2ccccc2)/C(C)=C/[C@H]2[C@@H](OC(=O)c3ccccc3)[C@@H](C)[C@H](OS(=O)(=O)c3ccc(C)cc3)[C@]2(OC(C)=O)[C@H](O)[C@](C)(O)/C=C/C1(C)C | > 150 | > 150 | > 100 | Active |  |  |  |  |  |  | 
C[C@]12CC[C@H]3[C@@H](CCC4=CC(=O)CC[C@@]43C)[C@@H]1CC[C@@H]2O [TESTOSTERONE] |  |  |  |  | 0.00444 |  |  |  |  |  | 
CC(=O)O[C@@H]1C[C@@H](OC(=O)c2ccccc2)/C(C)=C/[C@H]2[C@@H](OC(=O)c3ccccc3)[C@@H](C)[C@H](OC(C)=O)[C@]2(OC(C)=O)C(=O)[C@](C)(O)/C=C/C1(C)C | > 150 | > 150 | > 100 | Active |  |  |  |  |  |  | 
COc1cc2c(cc1OC)CN(CCc1ccc(NC(=O)c3cc(OC)c(OC)cc3NC(=O)c3cnc4ccccc4c3)cc1)CC2 | 13.1 | 37.2 | 16.7 | Active | 5.5e-05 | 1.04 | 2.97 | Not Active | 3.5 |  | 
COc1ccc(CCN(C)CCCC(C#N)(c2ccc(OC)c(OC)c2)C(C)C)cc1OC (stereo not given) |  |  |  |  | 0.000392 |  |  |  |  |  | 
CC(=O)O[C@@H]1C[C@@H](OC(=O)c2ccccc2)/C(C)=C/[C@H]2[C@@H](OC(=O)c3ccccc3)[C@@H](C)[C@H](O)[C@]2(OC(C)=O)[C@H](O)[C@](C)(O)CCC1(C)C | > 150 | > 150 | > 100 | Active | 1.33e-05 | 1.34 | 2.74 | Active | 14.4 | 62.89 | Active
